From PubChem BioAssay
Calls of active or inactive are those of the source.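 Rule for the calls, unless noted: active = viability at or under a set limit in both replicates, limit being median viability minus 3 SD (cut at about 48% in these data, passing the limit was not always enough); inconclusive = at or under the limit in just one replicate; inactive = at or above the limit in both replicates.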

What was measured:
[1] = reducers of endogenous Her2 protein level, primary screen, SKBR3 breast tumor cells, AlphaScreen, ATP viability (AID 461;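 active = Her2 level under about 52% in both replicate screens, with viability over 70% of control, limit read from the data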;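 for Her2 level: lower value means less Her2 protein in the cells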;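 for viability: percent of carrier control wells set as 100% viability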); details: 18-24 h, measured here: SKBR3 viability, ATP luminescence, at 10 µM
[2] = molecular target: Receptor tyrosine-protein kinase erbB-2 (Homo sapiens) (UniProt P04626); test: as above; details: 18-24 h, at 10 µM, stronger effect = lower value
[3] = SK-BR-3 cell growth inhibitors, pilot screen, 24 h, human (AID 572;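 active = viability at or below 10% of carrier control in both of two separate runs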;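 note: compound exposure lasted between 18 and 24 h rather than exactly 24 h; 100% = carrier-treated control wells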); details: SK-BR-3 viability, CellTiter-Glo luminescence, at 10 µM, stronger effect = lower value
[4] = HUVEC growth inhibition – cell-based, human, primary screen (AID 575;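 active = viability at or below 30% in both replicate assays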;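 note: 100% = median of untreated cell wells with 0.1% DMSO on each plate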); details: HUVEC proliferation, CellTiter-Glo luminescence, 72 h; at 10 µM; stronger effect = lower value
Procedure, shortened: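 Timing: 72 h treatment at 37 °C; material: HUVEC primary cells; technique: CellTiter-Glo luminescence measuring cellular ATP; controls: vehicle and MePR control wells; measure: percent of median DMSO-control luminescence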

[5] = growth inhibitors of H69AR lung tumor, primary screen, human, duplicate replicates (AID 580); details: H69AR lung tumor cells viability, ATP luminescence, 72 h; at 10 µM; stronger effect = lower value;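 note: 100% = mean luminescence of untreated wells and 0% = no signal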
[6] = reversal of MRP1-mediated doxorubicin resistance, pilot screen, H69AR cells, doxorubicin co-treatment (AID 601;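 active = viability loss from added drug above about 55%, and viability with drug at most 40%, in both replicates, limit read from the data, passing the limit was not always enough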); details: CellTiter-Glo, 72 h, at 10 µM; for differential viability (reversal): stronger effect = higher value
[7] = 384-well plate pilot, post-Golgi transport modulator project, inhibition of yeast transport mutant growth (AID 636; in the data active = inhibition above about 31%); details: absorbance 615 nm, about 18 h, stronger effect = higher value
[8] = growth suppression of yeast trafficking mutant, preliminary HTS, modulators of trafficking downstream of Golgi apparatus project, 1536-format plate, OD 615 nm (AID 637; in the data active = inhibition above about 30%); details: yeast transport mutant growth, absorbance 615 nm, 18 h; stronger effect = higher value
[9] = H69AR cells + 2 uM doxorubicin, measured here: viability with 2 uM doxorubicin, stronger effect = lower value
[10] = H69AR cells, compound alone cytotoxicity

Sequence of Receptor tyrosine-protein kinase erbB-2 (Homo sapiens) (P04626 whole entry, looked up): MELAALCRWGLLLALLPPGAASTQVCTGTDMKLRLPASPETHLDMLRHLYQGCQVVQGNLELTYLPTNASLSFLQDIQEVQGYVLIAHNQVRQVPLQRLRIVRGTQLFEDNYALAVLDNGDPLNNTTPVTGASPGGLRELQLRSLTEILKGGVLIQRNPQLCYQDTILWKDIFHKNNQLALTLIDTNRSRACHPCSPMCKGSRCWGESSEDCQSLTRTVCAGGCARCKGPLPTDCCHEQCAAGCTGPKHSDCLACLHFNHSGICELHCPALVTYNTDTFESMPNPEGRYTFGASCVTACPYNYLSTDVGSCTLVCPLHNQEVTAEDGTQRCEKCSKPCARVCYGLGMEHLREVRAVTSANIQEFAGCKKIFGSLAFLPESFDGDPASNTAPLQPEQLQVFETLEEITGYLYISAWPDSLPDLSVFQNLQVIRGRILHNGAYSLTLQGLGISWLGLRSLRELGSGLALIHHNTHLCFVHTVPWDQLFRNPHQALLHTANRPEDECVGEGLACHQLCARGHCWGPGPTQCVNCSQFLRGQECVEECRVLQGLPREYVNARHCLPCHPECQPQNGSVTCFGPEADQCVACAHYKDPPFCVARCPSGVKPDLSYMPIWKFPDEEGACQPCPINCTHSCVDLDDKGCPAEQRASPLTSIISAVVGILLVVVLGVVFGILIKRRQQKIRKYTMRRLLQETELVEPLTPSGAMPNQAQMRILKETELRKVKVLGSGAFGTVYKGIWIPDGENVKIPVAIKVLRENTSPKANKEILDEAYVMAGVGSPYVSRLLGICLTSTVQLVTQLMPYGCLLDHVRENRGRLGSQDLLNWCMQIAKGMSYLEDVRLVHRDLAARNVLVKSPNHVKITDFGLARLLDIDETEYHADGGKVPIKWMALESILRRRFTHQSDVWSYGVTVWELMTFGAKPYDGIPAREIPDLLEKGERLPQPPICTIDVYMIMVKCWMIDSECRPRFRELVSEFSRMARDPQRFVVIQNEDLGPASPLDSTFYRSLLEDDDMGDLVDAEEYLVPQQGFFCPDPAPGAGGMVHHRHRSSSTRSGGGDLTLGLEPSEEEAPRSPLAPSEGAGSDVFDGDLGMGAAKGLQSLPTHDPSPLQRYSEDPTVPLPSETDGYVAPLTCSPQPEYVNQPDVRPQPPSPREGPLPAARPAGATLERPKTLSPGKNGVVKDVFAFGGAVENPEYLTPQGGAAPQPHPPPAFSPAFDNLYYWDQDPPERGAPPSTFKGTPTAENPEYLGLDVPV

SMILES	viability [1]	Her2 level [2]	viability [3]	viability [4]	viability [5]	differential viability (reversal) ([6]; H69AR cells + 2 uM doxorubicin)	viability [6, 9]	viability [6, 10]	inhibition [7]	inhibition [8]
COC(=O)c1cc2ccsc2n1CC(=O)Nc1cc(C)cc(C)c1	96.5%	124% (inactive)	96.5% (inactive)	64% (inactive)	84.8% (inactive)	-0.08% (inactive)	84.8%	84.8%	1.92% (inactive)	14.3% (inactive)
CCc1ccccc1NC(=O)C(C#N)Cc1cccnc1 (stereo not given)	90%	88.5% (inactive)	90% (inactive)	97.4% (inactive)	94.6% (inactive)	-1.77% (inactive)	96.3%	94.6%	-2.57% (inactive)	-0.49% (inactive)
Cc1ccc(NC(=O)C2CCCN2S(=O)(=O)c2cccc3cccnc23)cc1F (stereo not given)	98%	97.5% (inactive)	98% (inactive)	102% (inactive)	93.7% (inactive)	-6.31% (inactive)	100%	93.7%	-4% (inactive)	3.93% (inactive)
CCOC(=O)c1ccc(NC(=O)NC(C)C2CCCO2)cc1 (stereo not given)	97.5%	96.5% (inactive)	97.5% (inactive)	108% (inactive)	95.6% (inactive)	5.2% (inactive)	90.4%	95.6%	-1.32% (inactive)	-7.94% (inactive)
Cc1cccc(N2C(=O)CC(N3CCN(Cc4ccc(Cl)cc4)CC3)C2=O)c1 (stereo not given)	104%	100% (inactive)	104% (inactive)	94.7% (inactive)	99.2% (inactive)	12.2% (inactive)	86.9%	99.2%	-3.87% (inactive)	0.82% (inactive)
CCCS(=O)(=O)Nc1c(C(=O)O)[nH]c2ccccc12	94.5%	93% (inactive)	94.5% (inactive)	83.9% (inactive)	94.5% (inactive)	-11.1% (inactive)	106%	94.5%	-5.13% (inactive)	-12.8% (inactive)
Cc1oc2c(CN3CCCC3)c(O)ccc2c(=O)c1-c1ccccc1	88.5%	82% (inactive)	88.5% (inactive)	80.1% (inactive)	89% (inactive)	2.93% (inactive)	86%	89%	-4.34% (inactive)	0.48% (inactive)
C/C(=C\c1cc(C(=O)O)c(C)o1)CO	102%	126% (inactive)	102% (inactive)	108% (inactive)	89.1% (inactive)	-8.12% (inactive)	97.2%	89.1%	-5.13% (inactive)	-0.33% (inactive)
O=C(/C=N/O)NCc1ccncc1	100%	94.5% (inactive)	100% (inactive)	102% (inactive)	108% (inactive)	7.88% (inactive)	100%	108%	-1.43% (inactive)	-3.81% (inactive)
COc1cc2c(C)nc(C)c(C#N)c2cc1OC	111%	93.5% (inactive)	111% (inactive)	66.4% (inactive)	86.6% (inactive)	10.1% (inactive)	76.5%	86.6%	-6% (inactive)	-2.74% (inactive)
CCCOc1nc(N)c(C#N)c(-c2ccccc2F)c1C#N	98.5%	114% (inactive)	98.5% (inactive)	82.6% (inactive)	89.7% (inactive)	29% (inactive)	60.7%	89.7%	-2.53% (inactive)	-9.52% (inactive)
Cc1ccc(-c2nnc(N(C)C(=O)c3ccccn3)s2)cn1	133%	94.5% (inactive)	133% (inactive)	90.9% (inactive)	103% (inactive)	20.9% (inactive)	82.3%	103%	-6.85% (inactive)	-4.6% (inactive)
CC1C(O)=C(c2nc3ccccc3[nH]2)C(=N)N1c1ccccc1 (stereo not given)	110%	83% (inactive)	110% (inactive)	50.5% (inactive)	16% (active)	-39% (inactive)	55%	16%	-6.71% (inactive)	-10.6% (inactive)
CC1=C(C(=O)N2CCCCC2)C2(CCC(C)CC2)OC1=O (stereo not given)	90%	102% (inactive)	90% (inactive)	109% (inactive)	94.2% (inactive)	12.9% (inactive)	81.3%	94.2%	-5.87% (inactive)	-3.61% (inactive)
C=CCNC(=O)c1cc(-c2ccccc2O)on1	97%	82.5% (inactive)	97% (inactive)	99.1% (inactive)	86.7% (inactive)	0.065% (inactive)	86.7%	86.7%	2.18% (inactive)	4.17% (inactive)
Cc1ccc(C(=O)CSc2nnc(-c3cccnc3)n2N)cc1	104%	89.5% (inactive)	104% (inactive)	68.9% (inactive)	28.2% (active)	-49.2% (inactive)	77.4%	28.2%	-0.93% (inactive)	0.97% (inactive)
COc1cccc(-n2ccnc2SCC(=O)N2CCc3ccccc32)c1	94.5%	102% (inactive)	94.5% (inactive)	109% (inactive)	102% (inactive)	-5.1% (inactive)	107%	102%	0.93% (inactive)	-3.06% (inactive)
COc1ccc(-c2noc(-c3ccccc3C(=O)Nc3cccnc3)n2)cc1OC	89.5%	83% (inactive)	89.5% (inactive)	80.6% (inactive)	90.4% (inactive)	14.8% (inactive)	75.7%	90.4%	-3.6% (inactive)	-2.38% (inactive)
CCOc1ccccc1CNC(=O)CCN1C(=O)COc2ccccc21	104%	110% (inactive)	104% (inactive)	88.8% (inactive)	92.9% (inactive)	3.42% (inactive)	89.5%	92.9%	-1.15% (inactive)	-7% (inactive)
Cc1c(/C(O)=C2/C(=O)C(=O)N(CCN3CCOCC3)C2c2cccnc2)cnn1-c1ccccc1 (stereo not given)	85.5%	108% (inactive)	85.5% (inactive)	110% (inactive)	91.5% (inactive)	9.19% (inactive)	82.3%	91.5%	1.45% (inactive)	-1.09% (inactive)
CC(C)[C@H](NC(=O)NC1CCCC1)C(=O)O	103%	97.5% (inactive)	103% (inactive)	87.9% (inactive)	104% (inactive)	15.2% (inactive)	89%	104%	-0.52% (inactive)	-9.34% (inactive)
CCCCc1c(O)nc(SCC(=O)c2ccccc2)[nH]c1=O	105%	102% (inactive)	105% (inactive)	89% (inactive)	104% (inactive)	21.1% (inactive)	83%	104%	-4.87% (inactive)	11.8% (inactive)
CCOc1ccccc1NC(=O)C1CCCN1C(=O)OCc1ccccc1 (stereo not given)	84.5%	93.5% (inactive)	84.5% (inactive)	111% (inactive)	87.6% (inactive)	2.29% (inactive)	85.3%	87.6%	-1.71% (inactive)	-10% (inactive)
Cc1cc(NC(=O)c2ccccc2Oc2ccccc2)no1	97%	92.5% (inactive)	97% (inactive)	93.5% (inactive)	110% (inactive)	16.8% (inactive)	93.5%	110%	-5.33% (inactive)	2.42% (inactive)
O=C1CC(N2CCC(C(=O)N3CCCCC3)CC2)C(=O)N1 (stereo not given)	110%	91.5% (inactive)	110% (inactive)	94.4% (inactive)	96.9% (inactive)	10% (inactive)	86.8%	96.9%	-2.63% (inactive)	3.71% (inactive)
COCC(C)NC(=O)NC(=O)c1ccc(Cl)cc1 (stereo not given)	99.5%	93% (inactive)	99.5% (inactive)	94.6% (inactive)	98.7% (inactive)	10.4% (inactive)	88.3%	98.7%	-6.13% (inactive)	4.76% (inactive)
CC1Cc2ccccc2N1C(=O)CSc1nnc2n1C(C)(C)Cc1ccccc1-2 (stereo not given)	79%	105% (inactive)	79% (inactive)	71.8% (inactive)	82.4% (inactive)	-7.96% (inactive)	90.4%	82.4%	-6.4% (inactive)	-7.3% (inactive)
